Experiment [1] has as its system Rattus norvegicus. Kind of experiment: The compound was tested in vivo for the inhibition of cholesterol biosynthesis in chow-fed rats. The experiment is classed as functional. In a few lines:
(§1)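 Acute in vivo cholesterol synthesis (AICS) in normal chow-fed rats. Compounds dosed in DMA/PEG solution, 1.0 mg/kg po unless stated otherwise. Synthesis measured as incorporation of [1-14C]acetate into plasma sterols.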

Experiment [2] addresses T1, 3-hydroxy-3-methylglutaryl-coenzyme A reductase (Rattus norvegicus) (UniProt P51639).
T1 sequence (whole entry): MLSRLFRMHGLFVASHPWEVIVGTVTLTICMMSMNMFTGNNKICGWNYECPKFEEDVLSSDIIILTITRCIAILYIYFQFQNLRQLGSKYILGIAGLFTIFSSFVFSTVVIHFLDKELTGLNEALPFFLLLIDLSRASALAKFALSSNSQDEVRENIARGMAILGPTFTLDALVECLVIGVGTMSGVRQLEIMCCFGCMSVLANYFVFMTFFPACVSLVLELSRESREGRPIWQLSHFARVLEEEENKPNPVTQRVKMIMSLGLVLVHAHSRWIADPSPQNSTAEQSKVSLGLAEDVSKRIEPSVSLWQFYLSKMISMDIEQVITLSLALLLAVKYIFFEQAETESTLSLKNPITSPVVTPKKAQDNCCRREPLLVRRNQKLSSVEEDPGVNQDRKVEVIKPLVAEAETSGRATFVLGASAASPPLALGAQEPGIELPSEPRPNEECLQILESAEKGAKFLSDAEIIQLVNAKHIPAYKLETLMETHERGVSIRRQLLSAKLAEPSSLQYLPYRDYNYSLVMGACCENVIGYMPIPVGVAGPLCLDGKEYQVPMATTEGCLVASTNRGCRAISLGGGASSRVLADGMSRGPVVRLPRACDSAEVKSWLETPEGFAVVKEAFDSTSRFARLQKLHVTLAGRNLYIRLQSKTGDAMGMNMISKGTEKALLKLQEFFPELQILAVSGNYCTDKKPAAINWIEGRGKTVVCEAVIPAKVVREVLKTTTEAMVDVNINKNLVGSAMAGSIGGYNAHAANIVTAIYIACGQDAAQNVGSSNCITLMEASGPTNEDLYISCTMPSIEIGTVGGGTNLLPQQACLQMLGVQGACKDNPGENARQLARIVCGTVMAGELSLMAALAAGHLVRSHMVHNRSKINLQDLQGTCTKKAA
Kind of experiment: Tested in vivo for the inhibition of cholesterol biosynthesis in chow-fed rats at 1.0 mg/kg. The experiment is classed as functional, organism-based. Also noted: dose 1 mg/kg. In a few lines: as §1

Experiment [3] concerns Rattus norvegicus. Put plainly: The compound in lactone form was tested in vivo for the inhibition of cholesterol biosynthesis in chow-fed rats at 1.0 mg/kg. Format: functional. In a few lines: as §1
Experiment [4] relates to Rattus norvegicus. Put plainly: The compound was tested in vivo for the inhibition of cholesterol biosynthesis in chow-fed rats at 1.0 mg/kg. The experiment is classed as functional. In a few lines: as §1
The subject of experiment [5] is Canis familiaris. Put plainly: Hypocholesterolemic activity in Cholestyramine-primed Beagle dogs at dose of 1.0 mg/kg two weeks after. The experiment is classed as functional, Canis lupus familiaris. In a few lines:
(§2)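 Beagle dogs pretreated with cholestyramine resin, then given resin plus inhibitor. Plasma cholesterol read after 2 and 4 weeks of drug treatment. Values are mean percent change from pretreatment values within the same group; significance versus untreated controls at p < 0.05.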

Experiment [6] has as its system Canis familiaris. Put plainly: Hypocholesterolemic activity in Cholestyramine-primed Beagle dogs at dose of 1.0 mg/kg four weeks after. Format: functional, Canis lupus familiaris. In a few lines: as §2
Experiment [7] relates to Canis familiaris. Put plainly: Hypocholesterolemic activity in Cholestyramine-primed Beagle dogs at dose of 0.1 mg/kg four weeks after. Format: functional, Canis lupus familiaris. In a few lines:
as §2

Experiment [8] has as its system Canis familiaris. Kind of experiment: Hypocholesterolemic activity in Cholestyramine-primed Beagle dogs at dose of 0.3 mg/kg four weeks after. Format: functional, Canis lupus familiaris. In a few lines: as §2
Experiment [9] concerns Canis familiaris. Kind of experiment: Hypocholesterolemic activity in Cholestyramine-primed Beagle dogs at dose of 0.3 mg/kg two weeks after. Format: functional, Canis lupus familiaris. In a few lines:
as §2

Experiment [10] concerns Canis familiaris. Kind of experiment: Hypocholesterolemic activity in Cholestyramine-primed Beagle dogs at dose of 0.1 mg/kg two weeks after. Format: functional, Canis lupus familiaris. In a few lines:
as §2

Experiment [11] concerns Rattus norvegicus. Kind of experiment: The compound was tested in vivo for the inhibition of cholesterol biosynthesis in chow-fed rats at 1.0 mg/kg. Format: functional. In a few lines:
as §1

Experiment [12] has as its system Rattus norvegicus. Kind of experiment: The compound form was tested in vivo for the inhibition of cholesterol biosynthesis in chow-fed rats at 1.0 mg/kg; not determined. The experiment is classed as functional. In a few lines: as §1

Consider `CC(C)c1nn(-c2cnccn2)c(-c2ccc(F)cc2)c1/C=C/[C@@H](O)C[C@@H](O)CC(=O)[O-].[Na+]`, for which the Inhibition in experiment [1] worked out at 91%. This molecule showed an inhibition in experiment [2] of 75%.

In experiment [2], `CC(C)c1nn(-c2ccccn2)c(-c2ccc(F)cc2)c1/C=C/[C@@H](O)C[C@@H](O)CC(=O)O` yielded an inhibition of 98%. The same molecule showed an inhibition in vivo at 1 mg/kg in experiment [3] of 85%.

Regarding `CC(C)c1nn(-c2ccccc2)c(-c2ccc(F)cc2)c1CCC1C[C@@H](O)CC(=O)O1` (some centres undefined), the inhibition in vivo at 1 mg/kg in experiment [4] was 54%.

In experiment [2], `CC(C)c1nn(-c2ccc3ccccc3n2)c(-c2ccc(F)cc2)c1/C=C/[C@@H](O)C[C@@H](O)CC(=O)O` yielded an inhibition of 69%.

The molecule `CC(C)c1nn(-c2ccc3ccccc3n2)c(-c2ccc(F)cc2)c1/C=C/[C@@H]1C[C@@H](O)CC(=O)O1` displayed an inhibition in experiment [2] of 75%.

In turn, `CC(C)c1nn(-c2ccccc2)c(-c2ccc(F)cc2)c1/C=C/[C@@H](O)C[C@@H](O)CC(=O)O` registered an inhibition in [2] of 94%.

Molecule `CC(C)c1nn(-c2ccccc2)c(-c2ccc(F)cc2)c1CCC(O)C[C@@H](O)CC(=O)O` (some centres undefined) gave an inhibition in experiment [2] of 72%.

As to `CC(C)c1nn(-c2ccccn2)c(-c2ccc(F)cc2)c1CCC(O)C[C@@H](O)CC(=O)O` (some centres undefined), in experiment [2], the inhibition was found to be 68%.

Molecule `CC(C)c1nn(-c2ccccn2)c(-c2ccc(F)cc2)c1CCC1C[C@@H](O)CC(=O)O1` (some centres undefined) gave an inhibition in experiment [2] of 58%.

With `CC(C)c1nn(-c2nc3ccccc3s2)c(-c2ccc(F)cc2)c1/C=C/[C@@H](O)C[C@@H](O)CC(=O)O`, the inhibition in experiment [2] amounted to 51%.

In the case of `CC(C)c1nn(-c2nc3ccccc3s2)c(-c2ccc(F)cc2)c1/C=C/[C@@H]1C[C@@H](O)CC(=O)O1`, the inhibition in [2] turned out to be 30%.

In experiment [2], `O=C(O)C[C@H](O)C[C@H](O)/C=C/c1c(C(F)(F)F)nn(-c2ccccn2)c1-c1ccc(F)cc1` showed an inhibition of 81%.

`O=C1C[C@H](O)C[C@@H](/C=C/c2c(C(F)(F)F)nn(-c3ccccn3)c2-c2ccc(F)cc2)O1` returned an inhibition in [2] of 60%.

As to `CC(C)c1nn(-c2ccccn2)c(-c2ccc(F)cc2)c1/C=C/[C@@H]1C[C@@H](O)CC(=O)O1` (stereo in doubt; 10a), in experiment [2], the inhibition came out at 83%.

On to `CC(C)c1nn(-c2cnccn2)c(-c2ccc(F)cc2)c1/C=C/[C@@H]1C[C@@H](O)CC(=O)O1` (stereo in doubt; 10b), for which the inhibition in experiment [2] came out at 80%.

For the molecule `CC(C)c1nn(-c2ccccn2)c(-c2ccc(F)cc2)c1/C=C/[C@@H]1C[C@@H](O)CC(=O)O1` (stereo in doubt; 20a) [listing 1 of 2 here], the Change is recorded as -44% in experiment [5]; -50% in experiment [6]; -16% in experiment [7]; -32% in experiment [8]; -31% in [9]; -20% in [10].

As for `CC(C)c1nn(-c2ccccn2)c(-c2ccc(F)cc2)c1/C=C/[C@@H]1C[C@@H](O)CC(=O)O1` (stereo in doubt; 20a) [listing 2 of 2 here], in [2], the inhibition worked out at 93%.

In turn, `CC(C)c1nn(-c2cnccn2)c(-c2ccc(F)cc2)c1/C=C/[C@@H]1C[C@@H](O)CC(=O)O1` (stereo in doubt; 20b) registered an inhibition in experiment [2] of 92%.

In the case of `CC[C@H](C)C(=O)O[C@H]1C[C@@H](C)C=C2C=C[C@H](C)[C@H](CC[C@@H]3C[C@@H](O)CC(=O)O3)[C@H]21` [LOVASTATIN], the Change is reported as -25% in experiment [5]; -17% in experiment [6]; -1% in experiment [7]; -2% in [8]; -10% in experiment [9]; -7% in experiment [10]. In experiment [11], this molecule had an inhibition in vivo at 1 mg/kg of 64%.

Molecule `CC[C@H](C)C(=O)O[C@H]1C[C@H](O)C=C2C=C[C@H](C)[C@H](CC[C@@H](O)C[C@@H](O)CC(=O)O)[C@H]21` [PRAVASTATIN] gave an inhibition in [2] of 48%. The inhibition in vivo at 1 mg/kg in experiment [12] worked out at 48%.

The record behind these values is ChEMBL document CHEMBL1126067, “Inhibitors of cholesterol biosynthesis. 6. trans-6-[2-(2-N-heteroaryl-3,5-disubstituted- pyrazol-4-yl)ethyl/ethenyl]tetrahydro-4-hydroxy-2H-pyran-2-ones” (J Med Chem, 1992).
